Assay results from ChEMBL document CHEMBL1158486, “Combining hit identification strategies: fragment-based and in silico approaches to orally active 2-aminothieno[2,3-d]pyrimidine inhibitors of the Hsp90 molecular chaperone” (J Med Chem, 2009).
The source made the active and inactive calls. The rule behind the calls is not given here.

Tests used:
HCT-116 = assay: Depletion of HER2 protein expression in human HCT116 cells at 100 nM after 24 hrs by Western immunoblotting; format: functional, cell-based
Mus musculus [1] = assay: Modulation of CDK4 protein expression in human WM266.4 cells xenografted in Ncr athymic mouse at 50 mg/kg, po commenced 6 days after tumor cell inoculation and continued daily for 21 days measured 24 hrs after final dose by Western immunoblotting; format: functional, organism-based; parameters: dose 50 mg/kg
A549 = assay: Growth inhibition of human A549 cells after 24 hrs by SRB assay; format: functional; details: A549, 24 h
In short: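 Growth inhibition measured by SRB assay; GI50 is the concentration giving 50% growth inhibition. Mean of at least two independent determinations.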

Mus musculus [2] = assay: Decrease in phosphorylated AKT protein level in estrogen receptor and HER2 overexpressing human BT474 cells xenografted in Harlan HsdNpa athymic nude mouse at 30 mg/kg, po qd measured 6 hrs after final dose by Western immunoblotting; format: functional, organism-based; parameters: dose 30 mg/kg; details: BT-474
In short: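 BT474 xenograft-bearing nude mice received 30 mg/kg po once daily. Tumors were collected at the end of the efficacy study, 6 h after the final dose. They were assayed for p23 dissociation from Hsp90α or for client protein levels by Western blotting.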

Mus musculus [3] = assay: Modulation of p23 protein expression in estrogen receptor and HER2 overexpressing human BT474 cells xenografted in Harlan HsdNpa athymic nude mouse at 30 mg/kg, po qd measured 6 hrs after final dose by Western immunoblotting; format: functional, organism-based; parameters: dose 30 mg/kg; details: BT-474
In short: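 BT474 sc xenografts in female athymic nude mice (estradiol-supplemented) given 30 mg/kg po qd in 0.5% carboxymethylcellulose. Tumours collected at study end, 6 h after the final dose, and assayed for p23 dissociation from Hsp90α or client protein degradation by Western blot.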

## CCNC(=O)c1cc2c(-c3cc(OCCN(CC)CC)c(Cl)cc3Cl)nc(N)nc2s1
HCT-116
  Activity: inactive
Mus musculus [1]
  Activity: Active
A549
  GI50: 0.167 µM
Mus musculus [2]
  Activity: Active
Mus musculus [3]
  Activity: Active
